Here are results for 21 compounds from ChEMBL document CHEMBL1629477, “Efficient synthesis of 6-(hetero)arylthieno[3,2-b]pyridines by Suzuki-Miyaura coupling. Evaluation of growth inhibition on human tumor cell lines, SARs and effects on the cell cycle” (2010).

Common to all, as to format: functional
In one experiment the test system is A-375. Briefly: Growth inhibition of human A375 cells after 48 hrs by sulforhodamine B assay. The note with it: A-375, 48 h. A digest of the protocol:
(§1)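 Cells kept adherent in RPMI-1640 with 5% heat-inactivated FBS, 2 mM glutamine and penicillin/streptomycin at 37 °C, 5% CO₂. Seeded at 1.5 × 10⁵ cells/mL (MCF-7) or 0.75 × 10⁵ cells/mL (A375-C5, NCI-H460), then grown 24 h. Exposed 48 h to five serial dilutions from up to 150 µM, DMSO ≤0.25%. SRB stain, absorbance 492 nm. GI₅₀ is 50% net growth inhibition; three experiments in duplicate; doxorubicin positive control.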
(Sulforhodamine B stains cellular protein and so reports cell mass.)

For experiment [1], the system named is NCI-H460. The experiment can be described thus: Growth inhibition of human NCI-H460 cells after 48 hrs by sulforhodamine B assay. Conditions: NCI-H460, 48 h. The essentials:
as §1

A further experiment concerns MCF7. The experiment can be described thus: Growth inhibition of human MCF7 cells after 48 hrs by sulforhodamine B assay. Conditions: MCF7, 48 h. A digest of the protocol: as §1
Experiment [2] deals with NCI-H460. The experiment can be described thus: Cell cycle arrest in human NCI-H460 cells assessed as accumulation at G2/M phase after 48 hrs by flow cytometry. The essentials:
(§2)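 NCI-H460 cells plated at 0.75 × 10⁵ cells/mL, then exposed 48 h to GI₅₀ or 2 × GI₅₀ concentrations (from the SRB assay). Controls were medium only (blank) and DMSO solvent. Cells were harvested, fixed in 70% ethanol and resuspended in PBS. G1/G0, S and G2/M fractions were read by flow cytometry. Three independent experiments in duplicate, mean ± SD.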

Experiment [3] concerns NCI-H460. Briefly: Cell cycle arrest in human NCI-H460 cells assessed as accumulation at G1 phase after 48 hrs by flow cytometry. A digest of the protocol: as §2
Background: In flow cytometry, cells or beads pass a laser one at a time.

One may read the GI50 as the concentration giving 50% growth inhibition. A higher GI50 goes with lower sensitivity of the cells. As to `COC(=O)c1sc2cc(-c3cc(OC)cc(OC)c3)cnc2c1N`, the GI50 came to 82 µM with A-375, 31.8 µM in the experiment with NCI-H460 [1] and 56.6 µM in the experiment on MCF7.

On to `COC(=O)c1sc2cc(-c3ccc(N)cc3)cnc2c1N`, for which the GI50 in the experiment with A-375 is 80.8 µM; in the experiment with NCI-H460 [1] it was 37.1 µM; in the experiment on MCF7, 108 µM.

On to `COC(=O)c1sc2cc(-c3cccc(N)c3)cnc2c1N`, for which the concentration for 50% growth inhibition (GI50) in the experiment with A-375, in the experiment on NCI-H460 [1] and in the experiment with MCF7 was over 150 µM throughout.

Take `COC(=O)c1sc2cc(-c3ccccc3N)cnc2c1N`: the results for the concentration for 50% growth inhibition (GI50) in the experiment on A-375, in the experiment on NCI-H460 [1] and with MCF7 were 2.5 µM, 3.8 µM and 4.2 µM, respectively. Also, in the experiment with NCI-H460 [2], the Activity is reported as 12%.

Consider `COC(=O)c1sc2cc(-c3ccc(C(F)(F)F)cc3)cnc2c1N`, for which the concentration for 50% growth inhibition (GI50) in the experiment with A-375, in the experiment on NCI-H460 [1] and in the experiment with MCF7 was over 150 µM throughout.

With `COC(=O)c1sc2cc(-c3ccc(OC)cc3)cnc2c1N`, the GI50 in the experiment on A-375, in the experiment on NCI-H460 [1] and with MCF7 was over 150 µM throughout.

As to `COC(=O)c1sc2cc(-c3ccsc3)cnc2c1N`, the 50% growth inhibitory concentration (GI50) with A-375 worked out at 12.1 µM; in the experiment on NCI-H460 [1] it was 12.4 µM; with MCF7, 12.7 µM.

Take `COC(=O)c1sc2cc(-c3cccs3)cnc2c1N`: the GI50 is over 150 µM in the experiment with A-375, 18 µM in the experiment with NCI-H460 [1] and 26.9 µM in the experiment with MCF7.

Consider `COC(=O)c1sc2cc(-c3ccc(-c4cccs4)s3)cnc2c1N`, for which the GI50 was over 75 µM in the experiment on A-375, 0.7 µM in the experiment on NCI-H460 [1] and 1 µM in the experiment on MCF7. Also, the Activity with NCI-H460 [3] is on record as 15%.

Regarding `COC(=O)c1sc2cc(-c3ccoc3)cnc2c1N`, the GI50 in the experiment with A-375, with NCI-H460 [1] and with MCF7 was over 120 µM each time.

In the case of `COC(=O)c1sc2cc(-c3cnn(C)c3)cnc2c1N`, the GI50 in the experiment with A-375, in the experiment with NCI-H460 [1] and in the experiment on MCF7 was over 150 µM each time.

Consider `COC(=O)c1sc2cc(-c3cccnc3)cnc2c1N`, for which the GI50 in the experiment on A-375, in the experiment with NCI-H460 [1] and with MCF7 was over 112 µM throughout.

Regarding `COC(=O)c1sc2cc(-c3ccc(OC)nc3)cnc2c1N`, the 50% growth inhibitory concentration (GI50) in the experiment on A-375, in the experiment on NCI-H460 [1] and in the experiment on MCF7 was over 37.5 µM throughout.

As to `COC(=O)c1sc2cc(-c3cnc(OC)nc3OC)cnc2c1N`, the 50% growth inhibitory concentration (GI50) in the experiment with A-375, in the experiment on NCI-H460 [1] and in the experiment with MCF7 was over 75 µM in each case.

Turning to `COC(=O)c1sc2cc(-c3ccc4ccccc4c3)cnc2c1N`, the results for the 50% growth inhibitory concentration (GI50) in the experiment with A-375, with NCI-H460 [1] and in the experiment on MCF7 were 95.6 µM, 43.5 µM and 50.9 µM, respectively.

In the case of `COC(=O)c1sc2cc(-c3cnc4ccccc4c3)cnc2c1N`, the GI50 was determined as 9.1 µM in the experiment on A-375, 9.5 µM in the experiment with NCI-H460 [1] and 9.8 µM in the experiment with MCF7.

Turning to `COC(=O)c1sc2cc(-c3cncc4ccccc34)cnc2c1N`, the GI50 with A-375 stood at 10.1 µM; with NCI-H460 [1], 7.7 µM; in the experiment on MCF7, 10.7 µM.

In the case of `COC(=O)c1sc2cc(-c3ccc4ncccc4c3)cnc2c1N`, the 50% growth inhibitory concentration (GI50) in the experiment with A-375, in the experiment with NCI-H460 [1] and with MCF7 was over 150 µM throughout.

In the case of `COC(=O)c1sc2cc(-c3ccc4c(ccn4C)c3)cnc2c1N`, the GI50 with A-375 was determined as 21.2 µM; with NCI-H460 [1] it was 20.3 µM; with MCF7, 23 µM.

Consider `COC(=O)c1sc2cc(-c3ccc(C#N)cc3)cnc2c1N`, for which the 50% growth inhibitory concentration (GI50) with A-375, in the experiment on NCI-H460 [1] and with MCF7 was over 75 µM in each case.

In the case of `COC(=O)c1sc2cc(-c3ccc(C(C)=O)cc3)cnc2c1N`, the GI50 in the experiment on A-375, in the experiment with NCI-H460 [1] and with MCF7 was over 150 µM each time.
